Experimental data from article PMC6075728 (Bioconjugate chemistry, 2017).
Entries after “also recorded” stand apart in the source; their conditions may differ. Where a SMILES comes first, the peptide text is derived from it. Where no end group is shown, it is not given here. The star is where a group is joined. X1 = O=C(O)CN1CCN(CC(=O)O)CCN(CC(O)Cn2cc(CCCC(=O)*)nn2)CCN(CC(=O)O)CC1; PEG2 = NCCOCCOCCC(=O)O

Key:
low-grade tumor = settings: cited from earlier work
[1] = system: PC3 prostate tumor xenografts (EDB-FN); test: Contrast enhanced T1-weighted MRI, PC3 tumor xenografts; type: in vivo, mouse (male athymic nude); settings: for tumor differentiation: CNR/enhancement in PC3 vs LNCaP tumors: PC3 compared with LNCaP tumors, during 30 min after injection; for signal/contrast enhancement: T1-weighted MRI, up to 30 min post-injection; for contrast-to-noise ratio (CNR), range: first 30 min post-injection, i.v. (ZD2-Gd(HP-DO3A) 0.1 mmol/kg), ZD2-Gd(HP-DO3A) vs ProHance P < 0.05 at all time points
[2] = system: EDB-FN in PC3 tumor sections; test: Confocal fluorescence of PC3 tumor sections; parameters: species or system mouse; settings: confocal microscopy
non-cancerous tissue = settings: cited from earlier work
[3] = system: high-grade human prostate tumor; settings: cited from earlier work
PC3 and LNCaP tumors = settings: after T1 mapping, about 30 min post-injection; n = 4
[4] = T1 relaxivity at 7T in PBS; type: physicochemical; settings: phantom, 3.12 - 50 μM
Method in brief: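 Multi-compartment phantom of the test compound in PBS at 50, 25, 12.5, 6.25 and 3.12 μM, imaged on a horizontal 7T scanner. T1 maps came from an accelerated multi-slice method combining a saturation-recovery Look-Locker sequence with spiral k-space sampling. r1 was taken from the slope of 1/T1 plotted against concentration.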

PC3 tumors = test: Quantitative T1 mapping, PC3 tumors; type: in vivo, mouse (male athymic nude); settings: 30 min after injection
[5] = Gd biodistribution / tissue retention; settings: 1 week after injection, ICP-OES
[6] = system: other organs and normal tissues; test: Contrast enhanced T1-weighted MRI, other organs and normal tissues; type: in vivo, mouse (male athymic nude); settings: i.v.
LNCaP tumors = test: Quantitative T1 mapping, LNCaP tumors; type: in vivo, mouse (male athymic nude); settings: 30 min after injection
[7] = system: LNCaP prostate tumor xenografts (EDB-FN); test: Contrast enhanced T1-weighted MRI, LNCaP tumor xenografts; type: in vivo, mouse (male athymic nude); settings: for signal/contrast enhancement: T1-weighted MRI, up to 30 min post-injection; for contrast-to-noise ratio (CNR), range: first 30 min post-injection, i.v., 7T
[8] = In vivo transmetallation and urinary excretion
EDB protein = EDB protein (Homo sapiens, UniProt P02751); test: SPR binding to immobilized EDB protein; settings: second (blue) trend line
Sequence of EDB protein (P02751 1271-1359 limits assumed): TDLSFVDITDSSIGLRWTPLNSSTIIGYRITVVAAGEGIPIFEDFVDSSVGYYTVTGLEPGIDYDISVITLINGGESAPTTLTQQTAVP

[9] = In vitro chelate stability / transmetallation in PBS with Cu2+, Ca2+, Zn2+; type: physicochemical
[10] = r1 relaxivity in PC3 tumor lysates; type: physicochemical; settings: T1 mapping phantom

TVRTSAD [ZD2]
binding to low-grade tumor (low-grade tumor): low binding
reduction of PC3 tumor enhancement by competition ([1]; co-injection of excess free ZD2 peptide 0.5 mmol/kg with ZD2-Gd(HP-DO3A) 0.1 mmol/kg, PC3 tumors, n=3): significantly reduced signal enhancement and CNR; also recorded: blocked the binding of the targeted agent and reduced tumor enhancement in the PC3 tumors
colocalization with EDB-FN [2]: colocalize with the EDB-FN fibril network
binding in non-cancerous tissue (non-cancerous tissue): non-binding
binding to high-grade human prostate tumor [3]: strong specific binding

CC(C)[C@H](NC(=O)[C@@H](NC(=O)CCOCCOCCNC(=O)CCCc1cn(CC(O)CN2CCN(CC(=O)O)CCN(CC(=O)O)CCN(CC(=O)O)CC2)nn1)[C@@H](C)O)C(=O)N[C@@H](CCCNC(=N)N)C(=O)N[C@H](C(=O)N[C@@H](CO)C(=O)N[C@@H](C)C(=O)N[C@@H](CC(=O)O)C(=O)O)[C@@H](C)O (some centres unmarked) [ZD2-Gd(HP-DO3A)] ({X1-PEG2}-TVRTSAD-OH; C-terminus assumed)
Gd3+ concentration in tumors (ICP-OES) (PC3 and LNCaP tumors): significantly higher concentration in the PC3 tumors than in the LNCaP tumors and that of ProHance in both the tumors
T1 relaxivity (r1) [4]: 3.7 mM⁻¹ s⁻¹
tumor T1, post-contrast (PC3 tumors): 1.81 ± 0.07 s
change in relaxation rate (ΔR1) (PC3 tumors; n = 4): highest relaxation rate change in the PC3 tumors among all cases
tissue retention / accumulation ([5]; 0.1 mmol-Gd/kg tail vein, ZD2-Gd(HP-DO3A) n = 4, ProHance n = 3): minimal tissue accumulation; also recorded: same low tissue retention as ProHance; also recorded: No significant difference was seen between the two groups; also recorded: minimal body accumulation
Gd3+ concentration in most organs, including brain, heart, skin [5]: below the detection limit of ICP-OES in most of the organs
contrast enhancement in other organs and normal tissues [6]: did not produce significant contrast enhancement
tumor differentiation: CNR/enhancement in PC3 vs LNCaP tumors [1]: over two times higher
CNR increase at 10 min ([1]; PC3 tumors, 10 min post-injection, 0.1 mmol/kg i.v., n=5): over two-fold increase
contrast-to-noise ratio (CNR), peak ([1]; PC3 tumors, 30 min post-injection, 0.1 mmol/kg i.v., 7T, mean±SEM, n=5): 23.7±1.68
CNR increase at 30 min ([1]; PC3 tumors, 30 min post-injection, 0.1 mmol/kg i.v., n=5): over five-fold increase
signal/contrast enhancement ([1]; PC3 tumors): strong signal enhancement within first 10 minutes post-injection
contrast-to-noise ratio (CNR), range ([1]; PC3 tumors, 7T, n=5): 12~25
tumor T1, post-contrast (LNCaP tumors): 2.54 ± 0.13 s
signal/contrast enhancement ([7]; LNCaP tumors): significantly lower signal enhancement; also recorded: not evident in slow growing LNCaP tumors; also recorded: low enhancement
CNR increase ([7]; LNCaP tumors, first 30 min after 0.1 mmol/kg i.v., n=5): 10~60%
contrast-to-noise ratio (CNR), range ([7]; LNCaP tumors, n=5): 6~9
CNR in LNCaP relative to PC3 tumors ([7]; LNCaP vs PC3, P < 0.01 for 10 and 20 min, P < 0.001 for 30 min post-injection): more than two times lower
chelation stability in vivo ([8]; summary statement, Fig. 7): same high in vitro and in vivo chelation stability
renal clearance ([8]; urine, 24 hours post-injection): rapid clearance through renal filtration
injected dose excreted in urine ([8]; within 24 hours post-injection, 0.1 mmol-Gd/kg tail vein, ICP-OES): over 95%
weak binding site in SPR Scatchard plot (EDB protein): weak binding site
relative Gd3+ content ([9]; 200-min incubation in PBS with and without Cu2+, Ca2+ or Zn2+): No decrease in Gd^3+ content was observed
transmetallation / chelate stability ([9]; 24 hours incubation with Cu2+, Ca2+ and Zn2+ in PBS, pH = 7.4): high chelate stability, comparable to its clinical analog ProHance, with no evident transmetallation
chelation stability in vitro ([9]; summary statement, Fig. 2): high chelate stability against transmetallation; also recorded: same high in vitro and in vivo chelation stability
r1 relaxivity [10]: 4.12 mM⁻¹ s⁻¹

Cys-Arg-Glu-Lys-Ala [CREKA-Gd(HP-DO3A), reference compound]
tumor differentiation: CNR/enhancement in PC3 vs LNCaP tumors [1]: no significant difference
signal/contrast enhancement ([1]; PC3 tumors): significant contrast enhancement in the periphery
signal/contrast enhancement ([7]; LNCaP tumors): significant contrast enhancement in the periphery

CC(O)CN1CCN(CC(=O)[O-])CCN(CC(=O)[O-])CCN(CC(=O)[O-])CC1.[Gd+3] (centres unmarked) [ProHance, gadoteridol, reference compound]
contrast enhancement in other organs and normal tissues [6]: did not produce significant contrast enhancement
tumor differentiation: CNR/enhancement in PC3 vs LNCaP tumors [1]: not significantly different
signal/contrast enhancement ([1]; PC3 tumors): modest contrast enhancement
contrast-to-noise ratio (CNR), range ([1]; PC3 tumors, 7T, n=5): 7~11
signal/contrast enhancement ([7]; LNCaP tumors): modest contrast enhancement
contrast-to-noise ratio (CNR), range ([7]; LNCaP tumors, n=5): 7~10
r1 relaxivity [10]: 3.17 mM⁻¹ s⁻¹
